{"source": "paper PMC6636858", "about": "(European journal of medicinal chemistry, 2019)", "key": {"human CatL": {"target": "human CatL (Homo sapiens, UniProt P07711)", "sequence (P07711 114-288 limits assumed)": "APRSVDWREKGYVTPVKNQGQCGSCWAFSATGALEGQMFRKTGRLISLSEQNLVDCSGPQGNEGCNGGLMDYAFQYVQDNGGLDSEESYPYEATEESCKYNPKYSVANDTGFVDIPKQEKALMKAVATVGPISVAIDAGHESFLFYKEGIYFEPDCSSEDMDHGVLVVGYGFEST", "sequence (P07711 292-333 limits assumed)": "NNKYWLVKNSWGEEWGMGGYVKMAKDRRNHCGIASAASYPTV", "assay": "SDS-PAGE autoradiography of adduct formation with purified CatL", "assay_type": "biochemical", "details": "E-64 10 μM or N1 20 μM"}, "HT-29 cells": {"tested_on": "HT-29 cells", "assay": "SDS-PAGE autoradiography of intracellular adducts in cell lysate", "assay_type": "cell-based, human", "details": "E-64 10 μM or N1 20 μM", "how_it_was_run": "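HT-29 cells (1 × 10^6/well) incubated 4 h at 37 °C with radioconjugate (20 μCi, 0.74 MBq, in 1 mL medium), ± E-64 (10 μM as added) or N1 (20 μM as added). Cells PBS-washed and given fresh medium. At chosen times, pooled from 3 wells, trypsinized and lysed in RIPA plus protease inhibitor (15 min on ice). Cleared lysate heated in SDS sample buffer (85 °C, 2 min) and run on 16% Tris-glycine gel (110 V, 90 min).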"}, "human CatB": {"target": "human CatB (Homo sapiens, UniProt P07858)", "assay": "SDS-PAGE autoradiography of adduct formation with purified CatB", "assay_type": "biochemical", "details": "E-64 10 μM or N1 20 μM"}, "[1]": {"target": "T1, Cathepsin B (CatB, human liver) (Homo sapiens, UniProt P07858)", "assay": "CatB inhibition constants / Km, fluorogenic substrate Z-Arg-Arg-AMC", "assay_type": "biochemical"}, "[2]": {"target": "T1, Cathepsin B (CatB, human liver)", "details": "read-out: Michaelis-Menten constant (Km), reported value; cited from earlier work"}, "[3]": {"target": "T2, Cathepsin L (Cat L, human liver) (Homo sapiens, UniProt P07711)", "T2 sequence (P07711 114-288 limits assumed)": "as the sequence (P07711 114-288 limits assumed) above", "T2 sequence (P07711 292-333 limits assumed)": "as the sequence (P07711 292-333 limits assumed) above", "assay": "CatL inhibition constants / Km, fluorogenic substrate Z-Phe-Arg-AMC", "assay_type": "biochemical"}, "[4]": {"target": "T2, Cathepsin L (Cat L, human liver)", "details": "read-out: Michaelis-Menten constant (Km), literature value; CatL; cited from earlier work"}}, "note": "Like-named read-outs stand apart in the source and are kept apart here. Peptide text beside a SMILES is read from it. * marks the point of attachment. AMC = Cc1cc(=O)oc2cc(N*)ccc12; Cbz = O=C(OCc1ccccc1)*", "data": [{"molecule": "CC(C)C[C@H](NC(=O)[C@H]1O[C@@H]1C(=O)O)C(=O)NCCCCN=C(N)N", "note": "[E-64]", "values": [{"measurement": "effect of co-incubated agent on ^177Lu-NE1a adduct formation with CatL", "setting": "human CatL", "result": "prevented adduct formation"}, {"measurement": "effect of co-incubated agent on ^177Lu-NE1a intracellular adduct formation", "setting": "HT-29 cells", "result": "unaffected"}, {"measurement": "effect of co-incubated agent on ^177Lu-NE1a adduct formation with CatB", "setting": "human CatB", "result": "prevented adduct formation"}]}, {"molecule": "CC(C)C[C@H](NC(=O)CCC(=O)O)C(=O)N[C@@H](CCCNC(=N)N)C(=O)NCCN=[N+]=[N-]", "note": "[1b, 4-(((S)-1-(((S)-1-((2-azidoethyl)amino)-5-guanidino-1-oxopentan-2-yl)amino)-4-methyl-1-oxopentan-2-yl)amino)-4-oxobutanoic acid]", "values": [{"measurement": "inhibition of CatB", "setting": "[1]; over the test concentration ranges", "result": "No inhibition"}]}, {"molecule": "Cc1cc(=O)oc2cc(NC(=O)[C@H](CCCN=C(N)N)NC(=O)[C@H](CCCN=C(N)N)NC(=O)OCc3ccccc3)ccc12", "note": "[Z-Arg-Arg-AMC] (Cbz-Arg-Arg-{AMC})", "values": [{"measurement": "Km", "setting": "[1]; read-out: Michaelis-Menten constant (Km), CatB substrate", "result": "189 ± 2", "unit": "µM"}, {"measurement": "Km", "setting": "[2]", "result": "390 ± 20", "unit": "µM"}]}, {"molecule": "3-(((S)-1-(((S)-1-((2-azidoethyl)amino)-5-guanidino-1-oxopentan-2-yl)amino)-4-methyl-1-oxopentan-2-yl)carbamoyl)oxirane-2-carboxylic acid [1a]", "values": [{"measurement": "second order rate constant ki/Ki", "setting": "[1]; CatB", "result": "130000 ± 1900", "unit": "M⁻¹ s⁻¹"}, {"measurement": "second order rate constant ki/Ki", "setting": "[3]; CatL", "result": "16000 ± 1300", "unit": "M⁻¹ s⁻¹"}]}, {"molecule": "Cc1cc(=O)oc2cc(NC(=O)C(CCCN=C(N)N)NC(=O)C(Cc3ccccc3)NC(=O)OCc3ccccc3)ccc12", "note": "(stereo not drawn) [Z-Phe-Arg-AMC] (Cbz-Phe-Arg-{AMC}; configuration not given here)", "values": [{"measurement": "Km", "setting": "[4]", "result": "21.5 ± 3.2", "unit": "µM"}, {"measurement": "Km", "setting": "[3]; read-out: Michaelis-Menten constant (Km), CatL substrate", "result": "36 ± 3", "unit": "µM"}]}]}
